hERG rescue: shields human hERG channel from block by proarrhythmic agents; Q12809; activation (rescue from dofetilide block), less the hit threshold, % at 10 µM; CHO-hERG, FluxOR thallium flux, dofetilide IC70 present; 310,000 compounds, 0.51% hits;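 active means activation above the mean of controls blocked by dofetilide plus 5 SD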;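 further: thallium influx through hERG after potassium depolarization seen as dye fluorescence rise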
KCNQ1 block: human KCNQ1 channel inhibition; CHO-K1 KCNQ1, FluxOR thallium flux fluorescence; hits give high values; 310,000 compounds, 1.3% hits; B-score at 10 µM; P51787;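 active means compounds whose thallium flux B-score, printed positive for inhibition, exceeds three library SD while starting fluorescence stays within three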;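 further: channel opened by potassium depolarization with thallium stimulus after 20 min compound exposure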
Target sequence (P51787 whole entry, looked up): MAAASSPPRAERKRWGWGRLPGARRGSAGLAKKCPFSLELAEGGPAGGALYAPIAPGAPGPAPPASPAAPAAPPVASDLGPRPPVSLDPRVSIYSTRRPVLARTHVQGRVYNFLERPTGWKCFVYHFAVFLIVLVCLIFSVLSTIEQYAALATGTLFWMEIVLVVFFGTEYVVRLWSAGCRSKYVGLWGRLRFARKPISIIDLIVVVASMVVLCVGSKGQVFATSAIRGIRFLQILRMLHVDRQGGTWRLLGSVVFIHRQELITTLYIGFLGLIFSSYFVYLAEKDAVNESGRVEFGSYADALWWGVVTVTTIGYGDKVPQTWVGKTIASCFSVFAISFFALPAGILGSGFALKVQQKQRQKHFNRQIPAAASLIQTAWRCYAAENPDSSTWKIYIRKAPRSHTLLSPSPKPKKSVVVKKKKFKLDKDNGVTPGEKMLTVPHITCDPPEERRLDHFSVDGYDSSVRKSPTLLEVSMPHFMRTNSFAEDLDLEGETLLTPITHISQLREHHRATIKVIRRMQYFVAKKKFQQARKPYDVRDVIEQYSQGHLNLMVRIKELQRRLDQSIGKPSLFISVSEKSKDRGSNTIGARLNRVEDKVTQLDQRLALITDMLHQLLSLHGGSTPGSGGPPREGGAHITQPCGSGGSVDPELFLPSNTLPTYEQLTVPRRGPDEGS
KCNK3 inh: human KCNK3 channel inhibition, primary screen; B-score at 10 µM; O14649; CHO-KCNK3 thallium flux, FluxOR fluorescence; hits give low values; 340,000 compounds, 0.84% hits;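 active means B-score under library mean minus 4 SD, starting fluorescence ratio at most library mean plus 5 SD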;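 further: more negative B-score means stronger inhibition of thallium flux through KCNK3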
KCNQ1 pot: human KCNQ1 channel potentiation or activation. P51787. CHO-K1 KCNQ1, thallium flux FluxOR fluorescence; hits give high values. B-score at 10 µM. 310,000 compounds, 0.35% hits;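 active means fluorescence ratio B-score, a plate-corrected score, at least three library SD, with initial intensity B-score within 5 SD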
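Doses: Single concentration per compound, DMSO matched to controls | Test system: KCNQ1-transfected CHO-K1 cells | Timing: 90 min dye loading and 20 min compound exposure, both at room temperature | Measured by: Kinetic FluxOR thallium fluorescence, 10-s 1-Hz baseline, 110-s post-stimulus read | Medium: Assay buffer with matched DMSO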
KCNK9 inh: blocks the human KCNK9 two-pore domain potassium channel; Q9NPC2; HEK293 KCNK9, FluxOR thallium flux fluorescence; hits give low values; B-score at 10 µM; AID 488922; 310,000 compounds, 1.2% hits;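 active means ratio B-score over 3 SD below the library mean, with starting fluorescence within 5 SD of its mean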;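 further: negative B-score means less thallium flux so channel inhibition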
Kir21 inh: Kir2.1 (mouse) channel inhibition; P35561; HEK293-Kir2.1, FluxOR thallium flux fluorescence; hits give low values; B-score at 10 µM; 310,000 compounds, 0.85% hits;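 active means fluorescence ratio B-score at or below minus 3 SD of library scores, with starting-brightness B-score within 2 SD, cut at about -4.2 in these data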;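 further: channel flux triggered by added potassium and thallium sulfate stimulus; B-score of peak minus minimum fluorescence over baseline after thallium stimulus; more negative B-score means stronger Kir2.1 block with less thallium influx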
Numbers stand for hits; 0 = inactive; - = no result shown. Sampled rows, rich in hits. Any-hit rate of the full collection: about 3.8%.

SMILES	hERG rescue	KCNQ1 block	KCNK3 inh	KCNQ1 pot	KCNK9 inh	Kir21 inh
O=C1CCCc2nc(N3CCN(C(=O)c4ccco4)CC3)ncc21	0	0	0	0	0	0
Cc1ccc(-c2nnn(CC(=O)N(c3cccc(F)c3)C(C(=O)NC(C)(C)C)c3ccco3)n2)o1 (stereo not given)	0	0	0	0	0	0
CC1CCCN(S(=O)(=O)c2ccc(S(=O)(=O)NC(C)c3cccs3)cc2)C1 (stereo not given)	-	-	0	-	-	-
COc1ccccc1C(CC(=O)Nc1nccs1)c1ccco1 (stereo not given)	0	0	0	0	0	0
CC(=O)CC(=O)Nc1ncc(C(F)(F)F)cc1Cl	0	0	0	0	0	0
COc1ccc2nc(N=Nc3ccc(O)c4ccccc34)sc2c1	11	0	0	18	0	0
c1ccc(-c2nnsc2-c2ncc[nH]2)cc1	4.7	0	0	0	0	0
CCOCCCNC(=O)c1cc2c(s1)-c1ccccc1SC2	0	0	0	0	0	0
CC(=O)C1=C(O)C(=O)N(c2ccc(S(=O)(=O)Nc3nccs3)cc2)C1c1ccc(F)cc1 (stereo not given)	0	0	0	0	0	0
Cc1ccc(S(=O)(=O)Cc2cc(F)c([N+](=O)[O-])cc2[N+](=O)[O-])cc1	0	0	-10.4	0	0	0
CCC1CCCCN1c1nc(-c2cccc(OC)c2O)nc2ccccc12 (stereo not given)	0	0	0	0	-7.64	0
COc1ccc(O)c(C(=O)CC(=O)c2ccccc2)c1	0	0	-	0	0	0
C=CCNCCCCOc1ccccc1-c1ccccc1	0	0	0	0	0	-5.72
Cc1nc2sccn2c1-c1nc(-c2cc3ccccc3o2)cs1	0	0	0	0	-7.14	0
COc1ccc(NC(=O)Nc2cc(C)ccc2F)cc1	5.1	0	0	0	0	0
O=C(Cc1ccc(F)cc1)N1CCC2(CC1)NCCc1[nH]cnc12	0	0	0	0	0	0
COc1cc(OC)c(OC)cc1CNC(=O)c1cc(=O)c2ccccc2o1	0	0	0	9	0	0
Cc1cccc(-n2c(SC(C)C(=O)O)nc3sc4c(c3c2=O)CCCC4)c1 (stereo not given)	0	0	0	0	0	0
CSc1ccccc1NC(=O)CN(C)Cc1cccc(Cl)c1	0	0	0	0	-7.2	0
c1ccc2c(-c3cc(C4CCNCC4)[nH]n3)cccc2c1	0	0	0	0	0	0
O=c1[nH]c(=O)c2cn[nH]c2[nH]1	-	-	0	-	-	-
CC(=O)OCCN(C)c1cc(SC(C)C)c2nonc2c1[N+](=O)[O-]	7.4	0	0	0	0	0
Cc1ccccc1S(=O)(=O)c1c(C)cc(C)n(C(C)C)c1=O	0	0	0	0	0	-4.4
Cc1ccc(OCCN2C(=O)c3ccccc3C2=O)c([N+](=O)[O-])c1	0	0	0	9	0	0
Cc1ccc(NC(=O)C2=C(c3ccccc3)S(=O)(=O)CCS2(=O)=O)cc1	0	0	0	0	0	-5.66
SMILES	hERG rescue	KCNQ1 block	KCNK3 inh	KCNQ1 pot	KCNK9 inh	Kir21 inh
c1ccc(CN(Cc2cccs2)C(c2cccs2)c2nnnn2C2CCCC2)cc1 (stereo not given)	0	0	0	0	-7.54	0
CNC(=O)NC(=O)COC(=O)c1ccccc1OCc1ccccc1	8.3	0	0	0	0	0
O=C(Nc1cccc(N=Cc2cc(Cl)cc(Br)c2O)c1)c1ccco1	0	0	0	17	0	0
COc1ccc(CNCCC(c2ccc(OC(C)C)cc2)c2ccccc2OC)cc1 (stereo not given)	0	9	0	0	0	-7.4
COC(=O)Cn1cnc2c1c(=O)n(C)c(=O)n2C	0	0	0	0	0	0
O=C(Nc1ncc([N+](=O)[O-])s1)c1cccc([N+](=O)[O-])c1	0	8	0	0	0	0
COc1ccc(C(=O)NNC(=O)c2cc(C)nc3ccccc23)cc1	-	-	0	-	-	-
COc1cc(CNC(=O)c2ccc3oc(C(C)C)nc3c2)cc(OC)c1	0	0	0	0	0	0
COc1ccc(CNC(=O)Cn2cc(C)c(=O)[nH]c2=O)cc1	-	-	0	-	-	-
CCCCCNC(=O)C(C#N)c1nc2ccccc2nc1N1CCCC1 (stereo not given)	0	7	0	0	0	0
CC1Cc2ccccc2N1c1nc(C2CC2)nc2c1nnn2Cc1ccccc1 (stereo not given)	0	6	0	0	0	0
C/C(=N\N=C(c1ccccc1)c1ccccc1)c1cccs1	0	6	0	0	0	0
CN(C(=O)Cn1cnc2ccccc2c1=O)C1CCS(=O)(=O)C1 (stereo not given)	0	0	0	0	0	0
O=C(c1ccc(Cl)cc1)N1CCCOC1	7.0	0	0	0	0	0
O=C(O)c1cc([N+](=O)[O-])ccc1NCCCc1ccccc1	0	6	0	0	0	0
Cc1cccc(-n2ncc3c(N)ncnc32)c1	0	0	0	0	0	0
Cc1c(NC(=O)c2ccc3c(c2)OCO3)cccc1-c1nc2ccccc2o1	6.0	0	0	0	0	0
CCOc1ccc(NC(=O)CSc2nc3ccccc3nc2N2CCCC2)cc1	0	0	0	0	0	0
CSC1=C(C#N)C(CC(C)C)C(C(C)=O)=C(C)N1 (stereo not given)	0	0	0	0	0	-6.47
C=CCn1c(=S)[nH]c2scc(-c3cccs3)c2c1=O	41	0	0	53	0	0
CCC1=NN(C(=O)C(=O)Nc2ccc(Br)cc2)C(O)(C(F)(F)F)C1 (stereo not given)	0	6	0	0	0	0
COCCCN(C(=S)Nc1c(C)cc(C)cc1C)C(C)c1ccccn1 (stereo not given)	0	0	0	0	0	0
CCOC(=O)/C(C#N)=C\C=C1C=CN(C)C=C1	0	8	0	0	0	0
NS(=O)(=O)c1ccc(CCNC(=O)c2ccccc2[N+](=O)[O-])cc1	0	0	0	0	0	0
N#Cc1c(/N=C/c2cc3ccccc3s2)sc2c1CCC2	0	0	0	0	0	0
CCC1C(c2ccccc2)N(C)C(c2ccccc2)CC1(O)c1ccccc1 (stereo not given)	0	12	0	0	0	0

Compound activity as filed in PubChem.
